Measurements gathered from unrelated publications.
Lines come from different studies, so protocols differ.
DRD3: D(3) dopamine receptor (DRD3, Homo sapiens, UniProt P35462)
SLC6A3: Sodium-dependent dopamine transporter (SLC6A3, Homo sapiens, UniProt Q01959)
PDE10A: cAMP and cAMP-inhibited cGMP 3',5'-cyclic phosphodiesterase 10A (PDE10A, Homo sapiens, UniProt Q9Y233)

| Structure (SMILES) | target | test | setting | quantity | value |
| --- | --- | --- | --- | --- | --- |
| Cc1[nH]c(C)c(S(=O)(=O)Nc2ccc(C(=O)C(F)(F)F)c(Cl)c2)c1C(=O)N1CCC(F)(F)C1 | DRD3 | β-arrestin recruitment, agonist | 90 min | Emax | 96% |
| N#CC[C@@]12C[C@@H]1[C@@H](n1cnc3c(Nc4ccccc4)nc(I)nc31)[C@H](O)[C@@H]2O | SLC6A3 | ligand displacement, radioligand | 10 µM | inhibition | 54% |
| Cc1[nH]c(C)c(S(=O)(=O)Nc2cc(Cl)cc(C(F)(F)F)c2)c1C(=O)N1CCC(F)(F)C1 | DRD3 | β-arrestin recruitment, agonist | 90 min | Emax | 101% |
| CNC(=O)[C@@]12C[C@@H]1[C@@H](n1cnc3c(Nc4ccccc4)nc(C#Cc4ccc(Cl)s4)nc31)[C@H](O)[C@@H]2O | SLC6A3 | ligand displacement, radioligand | 10 µM | inhibition | 84% |
| Cc1[nH]c(C)c(S(=O)(=O)Nc2ccc([N+](=O)[O-])c(Cl)c2)c1C(=O)N1CCC(F)(F)C1 | DRD3 | β-arrestin recruitment, agonist | 90 min | Emax | 101% |
| COc1ccc2c(Cc3ccc(OC)c(OC)c3)ccnc2c1 | PDE10A | enzyme activity, inhibitor, FP | 0.1 µM | inhibition | 33% |
| N#C[C@@]12C[C@@H]1[C@@H](n1cnc3c(Nc4ccccc4)nc(C#Cc4ccc(Cl)s4)nc31)[C@H](O)[C@@H]2O | SLC6A3 | ligand displacement, radioligand | 10 µM | inhibition | 74% |
| COc1ccc2nccc(Cc3ccc(OC)c(OC)c3)c2c1 | PDE10A | enzyme activity, inhibitor, FP | 0.1 µM | inhibition | 3% |
| COc1ccc2oc(-c3ccc4nc(N)oc4c3)c/c(=N\c3ccccc3NC(=O)CCN)c2c1 | Activated CDC42 kinase 1 (TNK2, Homo sapiens, UniProt Q07912) | binding | 1 µM | remaining binding | 100% |
| Cc1[nH]cc(S(=O)(=O)Nc2ccc(C(F)(F)F)c(Cl)c2)c1C(=O)N1CCC(F)(F)C1 | DRD3 | β-arrestin recruitment, agonist | 90 min | Emax | 91% |
| COc1ccc2ccnc(Cc3cccc(-c4ccccc4)c3)c2c1 | PDE10A | enzyme activity, inhibitor, FP | 0.1 µM | inhibition | 5% |
| Cc1[nH]c(C)c(S(=O)(=O)Nc2ccc(C(F)(F)F)c(Cl)c2)c1C(=O)N1CC(F)(F)C(F)(F)C1 | DRD3 | β-arrestin recruitment, agonist | 90 min | Emax | 100% |
| C1=C/COCc2cc(ccc2OCCN2CCCC2)Nc2nccc(n2)-c2cccc(c2)COC/1 | Serine/threonine-protein kinase D1 (PRKD1, Homo sapiens, UniProt Q15139) | binding | 0.1 µM | remaining binding | 100% |
| c1ccc2c(Cc3ccc4cn(C5COC5)nc4c3)nccc2c1 | PDE10A | enzyme activity, inhibitor, FP | 0.1 µM | inhibition | 0% |
| Cc1[nH]c(C)c(S(=O)(=O)Nc2ccc(C(F)(F)F)c(Cl)c2)c1C(=O)N1CCC(F)(F)C1 | DRD3 | β-arrestin recruitment, agonist | 90 min | Emax | 103% |
| OC[C@@]12C[C@@H]1[C@@H](n1cnc3c(N[C@@H](C4CCC4)C4CC4)nc(C#Cc4ccc(Cl)s4)nc31)[C@H](O)[C@@H]2O | SLC6A3 | ligand displacement, radioligand | 10 µM | inhibition | 80% |
| c1ccc(-c2cccc(Cc3ccnc4cc(C5COC5)ccc34)c2)cc1 | PDE10A | enzyme activity, inhibitor, FP | 0.1 µM | inhibition | 3% |
| CCOC(=O)[C@@]12C[C@@H]1[C@@H](n1ccc3c(NCCCCc4ccccc4)nc(C#Cc4ccccc4)nc31)[C@H](O)[C@@H]2O | SLC6A3 | ligand displacement, radioligand | 10 µM | inhibition | 66% |
| COc1ccc(C(=O)c2ncnc3cc(OC)c(OC)cc23)cc1 | PDE10A | enzyme activity, inhibitor, FP | 0.1 µM | inhibition | 39% |
| Cc1[nH]c(C)c(S(=O)(=O)Nc2ccc(Cl)c(C(F)(F)F)c2)c1C(=O)N1CCCC1 | DRD3 | β-arrestin recruitment, agonist | 90 min | Emax | 88% |
| CCCCC(=O)Nc1ccc(-c2ccc3ncn(CCC)c(=O)c3c2)cn1 | Discoidin domain-containing receptor 2 (DDR2, Homo sapiens, UniProt Q16832) | binding, competition with immobilised ligand | 0.5 µM | remaining binding | 100% |
| N#CC[C@@]12C[C@@H]1[C@@H](n1cnc3c(NCCCCCc4ccccc4)nc(I)nc31)[C@H](O)[C@@H]2O | SLC6A3 | ligand displacement, radioligand | 10 µM | inhibition | 23% |
| COc1ccc(Cc2nccc3cc(C4COC4)ccc23)cc1OC | PDE10A | enzyme activity, inhibitor, FP | 0.1 µM | inhibition | 0% |
| CCOC(=O)[C@@]12C[C@@H]1[C@@H](n1ccc3c(NCCCCCc4ccccc4)nc(C#Cc4ccccc4)nc31)[C@H](O)[C@@H]2O | SLC6A3 | ligand displacement, radioligand | 10 µM | inhibition | 63% |
| Cc1ccc(NS(=O)(=O)c2c(C)[nH]c(C)c2C(=O)N2CCC2)cc1Cl | DRD3 | β-arrestin recruitment, agonist | 90 min | Emax | 96% |
| COc1cc2ncnc(Cc3cccc(-c4ccc(CO)cc4)c3)c2cc1OC | PDE10A | enzyme activity, inhibitor, FP | 0.1 µM | inhibition | 66% |
| N#CC[C@@]12C[C@@H]1[C@@H](n1cnc3c(Nc4ccccc4)nc(C#Cc4ccc(Cl)s4)nc31)[C@H](O)[C@@H]2O | SLC6A3 | ligand displacement, radioligand | 10 µM | inhibition | 18% |
